Assay results from ChEMBL document CHEMBL4321849, “Biphenyl Acid Derivatives as APJ Receptor Agonists” (J Med Chem, 2019).
Values after ≈ are worked out from the molar mass of the structure shown. Active and inactive are the calls of the source. The calls are words filed in the database; no cut-off is given here.

Columns and labels:
Rattus norvegicus [1] = test: (§1) Acute hemodynamic effect in isoflurane-anesthetized Sprague-Dawley rat assessed as increase in cardiac output at 10 to 1000 ug/min/kg, iv infused into jugular vein for 15 mins with continuous monitoring of hemodynamics followed by monitoring for additional 15 mins after terminating infusion by pressure-volume loop analysis relative to control; assay type: functional, organism-based
Method in brief: (§2)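 Male SD rats under isoflurane, instrumented with a Millar PV-loop catheter in the LV and a pressure catheter in the abdominal aorta. After a stable baseline, test agent or N,N-dimethylacetamide vehicle (100 μL/kg/min) infused into the jugular vein for 15 min. Hemodynamics were monitored continuously during infusion and for 15 min after it stopped. n = 7–8 per dose, vehicle n = 10.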

[2] = target: T1, Apelin receptor (Homo sapiens) (UniProt P35414); test: Displacement of [125I]-apelin-13 from human APJ-R expressed in HEK293 cell membranes incubated for 1 hr by radioligand binding assay
T1 sequence (whole entry): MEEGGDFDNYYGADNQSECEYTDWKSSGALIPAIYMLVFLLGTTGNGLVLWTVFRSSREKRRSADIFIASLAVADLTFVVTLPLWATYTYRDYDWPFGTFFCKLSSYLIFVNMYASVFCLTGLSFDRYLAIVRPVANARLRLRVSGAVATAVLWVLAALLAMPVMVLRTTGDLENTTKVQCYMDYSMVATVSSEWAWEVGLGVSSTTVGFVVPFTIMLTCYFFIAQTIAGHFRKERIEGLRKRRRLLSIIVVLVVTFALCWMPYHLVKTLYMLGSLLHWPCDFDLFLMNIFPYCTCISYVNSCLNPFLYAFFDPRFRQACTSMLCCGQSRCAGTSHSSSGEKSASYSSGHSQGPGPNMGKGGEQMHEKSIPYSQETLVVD
Method in brief: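 Membranes from HEK293 cells expressing human APJ-R (1 μg) were incubated with increasing test concentrations and 0.1 nM [125I]-(Pyr1)apelin-13. Buffer was 25 mM HEPES, 10 mM MgCl2, 2 mM EGTA and 0.1% BSA, pH 7.2. Incubation ran 1 h at room temperature. Bound ligand was separated on 0.3% polyethyleneimine-soaked GF/B filters.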

Apelin receptor [3] = target: T2, Apelin receptor (Homo sapiens, UniProt P35414); test: Agonist activity at human APJ-R expressed in HEK293 cells assessed as inhibition of forskolin- stimulated cAMP accumulation incubated for 30 mins by HTRF assay; assay type: functional, cell-based
T2 sequence (P35414 whole entry): T1 sequence (whole entry)

Apelin receptor [4] = target: T3, Apelin receptor (Rattus norvegicus, UniProt Q9JHG3); test: Agonist activity at rat APJ-R expressed in HEK293 cells assessed as inhibition of forskolin- stimulated cAMP accumulation incubated for 30 mins by HTRF assay; assay type: functional, cell-based
T3 sequence (Q9JHG3 whole entry): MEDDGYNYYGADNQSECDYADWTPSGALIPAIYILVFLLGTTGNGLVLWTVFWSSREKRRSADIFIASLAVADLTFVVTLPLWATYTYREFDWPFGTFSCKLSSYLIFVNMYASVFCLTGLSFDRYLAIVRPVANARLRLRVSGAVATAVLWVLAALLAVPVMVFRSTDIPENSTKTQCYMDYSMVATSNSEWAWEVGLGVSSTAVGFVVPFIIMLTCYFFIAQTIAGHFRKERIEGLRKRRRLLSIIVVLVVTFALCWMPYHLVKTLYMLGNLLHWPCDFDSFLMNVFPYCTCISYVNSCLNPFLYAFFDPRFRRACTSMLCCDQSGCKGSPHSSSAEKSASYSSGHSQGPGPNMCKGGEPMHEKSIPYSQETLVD

[5] = Solubility in pH 7.4 buffer using amorphous form; assay type: physicochemical
[6] = as §1, with “Toxicity” for “Acute hemodynamic effect”, “effect on blood pressure by measuring transient blood pressure drop” for “increase in cardiac output”, “6” for “10 to 1000”; assay type: organism-based; conditions: in vivo, 0.25 h; method in brief: as §2
Rattus norvegicus [7] = test: as §1, with “6” for “10 to 1000”; assay type: functional, organism-based; method in brief: as §2
[8] = as §1, with “Toxicity” for “Acute hemodynamic effect”, “effect on heart rate” for “increase in cardiac output”, “6” for “10 to 1000”; assay type: organism-based; conditions: in vivo, 0.25 h; method in brief: as §2
[9] = as §1, with “Toxicity” for “Acute hemodynamic effect”, “effect on heart rate” for “increase in cardiac output”, “100” for “10 to 1000”; assay type: organism-based; conditions: in vivo, 0.25 h; method in brief: as §2
[10] = Plasma concentration in Sprague-Dawley rat at 100 ug/min/kg, iv infused into jugular vein for 15 mins; assay type: ADME, organism-based
Method in brief: (§3)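 Rats separate from the hemodynamic groups received the same 15 min jugular infusions (n = 3/dose). Plasma concentration (μM) was measured at the end of the 15 min infusion. Washout samples were also taken after stopping the 10 and 1000 μg/kg/min infusions.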

[11] = as §1, with “Toxicity” for “Acute hemodynamic effect”, “effect on heart rate” for “increase in cardiac output”; assay type: organism-based; conditions: in vivo, 0.25 h; method in brief: as §2
[12] = Plasma concentration in Sprague-Dawley rat at 10 ug/min/kg, iv infused into jugular vein for 15 mins; assay type: ADME, organism-based; method in brief: as §3
[13] = Plasma concentration in Sprague-Dawley rat at 1000 ug/min/kg, iv infused into jugular vein for 15 mins; assay type: ADME, organism-based; method in brief: as §3
[14] = as §1, with “Toxicity” for “Acute hemodynamic effect”, “effect on blood pressure by measuring transient blood pressure drop” for “increase in cardiac output”, “100” for “10 to 1000”; assay type: organism-based; conditions: in vivo, 0.25 h; method in brief: as §2
Rattus norvegicus [15] = test: as §1, with “100” for “10 to 1000”; assay type: functional; method in brief: as §2

| SMILES | EC50 (Apelin receptor [3]) | also measured |
| --- | --- | --- |
| CCC[C@@H](NC(=O)c1ccc(-c2c(Cl)cccc2-c2nc3ccccc3[nH]2)c(C(=O)O)c1)c1ccccc1 (stereo in doubt; 15a) [listing 1 of 2 here] |  | Activity (Rattus norvegicus [1]): Dose-dependent effect; inhibition [2]: Active |
| COC[C@H](NC(=O)c1ccc(-c2cc(Cl)ccc2C(=O)Nc2ccc(OC)c(F)c2)c(C(=O)O)c1)c1ccccc1 | 2.7 nM |  |
| CCC[C@@H](NC(=O)c1ccc(-c2cccc(Cl)c2-c2nc3ccccc3[nH]2)c(C(=O)O)c1)c1ccccc1 | 2100 nM |  |
| CCC[C@@H](NC(=O)c1ccc(-c2cc(OC)ccc2-c2nc3ccccc3[nH]2)c(C(=O)O)c1)c1ccccc1 | 5.7 nM |  |
| COC[C@@H](NC(=O)c1ccc(-c2cc(Cl)ccc2C(=O)Nc2ccc(OC)c(F)c2)c(C(=O)O)c1)c1ccccc1 | 0.19 nM |  |
| CCC[C@@H](NC(=O)c1ccc(-c2cc(Cl)ccc2-c2nc3ccccc3o2)c(C(=O)O)c1)c1ccccc1 | 4900 nM |  |
| CCC[C@@H](NC(=O)c1ccc(-c2ccccc2-c2nc3ccccc3[nH]2)c(C(=O)O)c1)c1ccccc1 | 5.7 nM |  |
| CCC[C@@H](NC(=O)c1ccc(-c2cc(Cl)ccc2-c2ncc(-c3ccccc3)[nH]2)c(C(=O)O)c1)c1ccccc1 | 7.4 nM |  |
| COc1ccc(NC(=O)c2ccc(Cl)cc2-c2ccc(C(=O)N[C@H](CO)c3ccccc3)cc2C(=O)O)cc1F | 59 nM |  |
| CCC[C@@H](NC(=O)c1ccc(-c2c(Cl)cccc2-c2nc3cc(OC)ccc3[nH]2)c(C(=O)O)c1)c1ccccc1 | 0.062 nM | EC50 (Apelin receptor [4]): 0.12 nM; solubility [5]: 180 µg/mL (≈ 325 µM) |
| CSCC[C@H](NC(=O)[C@@H]1CCCN1C(=O)CNC(=O)[C@H](CCCCN)NC(=O)[C@H](Cc1cnc[nH]1)NC(=O)[C@H](CO)NC(=O)[C@H](CC(C)C)NC(=O)[C@H](CCCNC(=N)N)NC(=O)[C@@H]1CCCN1C(=O)[C@H](CCCNC(=N)N)NC(=O)[C@@H]1CCC(=O)N1)C(=O)N1CCC[C@H]1C(=O)N[C@@H](Cc1ccccc1)C(=O)O |  | Activity [6]: Non-Toxic; Activity (Rattus norvegicus [7]): Active; Activity [8]: Non-Toxic |
| COc1ccc(NC(=O)c2ccc(Cl)cc2-c2ccc(C(=O)Nc3ccc4c(c3)CCC4)cc2C(=O)O)cc1F | 29 nM |  |
| CCC[C@@H](NC(=O)c1ccc(-c2cc(Cl)ccc2-c2nc3cc(C)ccc3[nH]2)c(C(=O)O)c1)c1ccccc1 | 0.6 nM |  |
| CCC[C@@H](NC(=O)c1ccc(-c2cc(C)ccc2-c2nc3ccccc3[nH]2)c(C(=O)O)c1)c1ccccc1 | 1.5 nM |  |
| CCC[C@@H](NC(=O)c1ccc(-c2cc(Cl)ccc2-c2nc3cccc(C)c3[nH]2)c(C(=O)O)c1)c1ccccc1 | 51 nM |  |
| CCC[C@@H](NC(=O)c1ccc(-c2c(F)cccc2-c2nc3ccccc3[nH]2)c(C(=O)O)c1)c1ccccc1 | 0.51 nM |  |
| CCC[C@@H](NC(=O)c1ccc(-c2cc(Cl)ccc2-c2nc3ccncc3[nH]2)c(C(=O)O)c1)c1ccccc1 | 19 nM |  |
| CCC[C@@H](NC(=O)c1ccc(-c2cc(Cl)ccc2-c2nc3cc(Cl)ccc3[nH]2)c(C(=O)O)c1)c1ccccc1 | 0.31 nM |  |

More lines, in order of falling EC50 (Apelin receptor [3]), values ahead:

| EC50 (Apelin receptor [3]) | SMILES | also measured |
| --- | --- | --- |
| 22 nM | CCC[C@@H](NC(=O)c1ccc(-c2c(Cl)cccc2-c2nc3ccccc3[nH]2)c(C(=O)O)c1)c1ccccc1 (stereo in doubt; 15b) | EC50 (Apelin receptor [4]): 43 nM |
| 9 nM | CCC[C@@H](NC(=O)c1ccc(-c2ccc(Cl)cc2-c2nc3ccccc3[nH]2)c(C(=O)O)c1)c1ccccc1 |  |
| 1.4 nM | CCC[C@@H](NC(=O)c1ccc(-c2cc(Cl)ccc2-c2nc3ccccc3[nH]2)c(C(=O)O)c1)c1ccccc1 |  |
| 0.33 nM | CCC[C@@H](NC(=O)c1ccc(-c2cc(Cl)ccc2C(=O)Nc2ccc(OC)c(F)c2)c(C(=O)O)c1)c1ccccc1 |  |
| 0.2 nM | CCC[C@@H](NC(=O)c1ccc(-c2c(Cl)cccc2-c2nc3ccccc3[nH]2)c(C(=O)O)c1)c1ccccc1 (stereo in doubt; 12f) |  |
| 0.18 nM | CCC[C@@H](NC(=O)c1ccc(-c2c(C)cccc2-c2nc3ccccc3[nH]2)c(C(=O)O)c1)c1ccccc1 |  |
| 0.093 nM | CCC[C@@H](NC(=O)c1ccc(-c2c(Cl)cccc2-c2nc3ccccc3[nH]2)c(C(=O)O)c1)c1ccccc1 (stereo in doubt; 15a) [listing 2 of 2 here] | Activity [9]: Non-Toxic; concentration at 0.25 h [10]: 4.4 µM; Activity [11]: Non-Toxic; concentration at 0.25 h [12]: 440 nM; concentration at 0.25 h [13]: 82 µM; EC50 (Apelin receptor [4]): 0.12 nM; Activity [14]: < 5%; Activity (Rattus norvegicus [15]): 10%; solubility [5]: 660 µg/mL (≈ 1260 µM) |
| 0.083 nM | CCC[C@@H](NC(=O)c1ccc(-c2cc(Cl)ccc2-c2nc3cc(OC)ccc3[nH]2)c(C(=O)O)c1)c1ccccc1 |  |
